What was measured:
[1] = system: CIA mice; test: Collagen-induced arthritis; assay type: in vivo, mouse (DBA/1 J); conditions: TIP3 10 nmol/g or MTX 2 mg/kg, i.p. daily from day 22
Summary of the method: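 Male DBA/1J mice (6–7 weeks, 20–23 g) immunised at tail base with 100 μg chicken type II collagen in an equal volume of complete Freund's adjuvant (day 0), boosted day 20. Groups of n = 7. Test compound (2·5 or 10 nmol/g) or methotrexate (2 mg/kg) in saline given i.p. once daily from day 22. Body weight, paw volume and arthritis index tracked. […] (maximum 16), twice weekly.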

[2] = system: mice with IMQ-induced psoriasis-like disease; test: Histology and immunohistochemistry of back skin, psoriasis model; assay type: in vivo, mouse (C57BL/6); conditions: immunohistochemistry
Summary of the method: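 Back-skin lesions from imiquimod-treated C57BL/6 mice fixed in 4% paraformaldehyde, paraffin-embedded and sectioned at 7 μm. H&E staining used for epidermal/dermal thickness, measured by microscopy. Immunohistochemistry done with HRP/DAB detection using primary antibodies to CD68, CD4 and IL-17.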

[3] = system: RAW264.7 cells; test: MTT cell viability, RAW264.7 cells; assay type: cell-based, murine; conditions: ≤50 µM
Summary of the method: (§1)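 MTT colourimetric viability assay. HEK-Blue hTLR4 cells (high-glucose DMEM, 10% FBS, normocin) seeded at 5 × 10^4/well. RAW264.7 cells seeded at 2 × 10^5/well. Both grown overnight before exposure to test compound.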

[4] = system: TLR4; test: Western blot, LPS-stimulated RAW264.7 cells; assay type: cell-based, murine; conditions: for expression of MAPKs: Supp Fig. 1c (p-ERK, p-JNK, p-p38)
Summary of the method: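 Total protein extracted with M-PER reagent and quantified by BCA. Membranes incubated with primary antibodies overnight at 4 °C, washed in PBS/0·1% Tween 20, then HRP-conjugated secondary (1:1000) for 2 h. Bands detected by enhanced chemiluminescence, with β-actin as loading reference.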

[5] = system: TLR4; test: Cytokine ELISA, LPS-stimulated RAW264.7 cells; assay type: cell-based, murine; conditions: n ≥ 3
Summary of the method: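 Murine macrophages seeded at 2 × 10^5/well (96-well) or 5 × 10^5/well (24-well) and grown overnight, then treated with test compound and LPS. After 24 h treatment, secreted IFN-β was measured by pre-coated mouse IFN-β ELISA. Mouse IL-6 and mouse TNF-α were measured by ELISA kits.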

[6] = system: TLR4 (HEK-Blue™ hTLR4 cells); test: SEAP activity assay; assay type: cell-based, human; conditions: LPS-stimulated; absorbance at 620 nm; n ≥ 3
Summary of the method: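 Seeded at 2 × 10^5/well (24-well) and grown overnight, then treated with a range of test-compound concentrations with or without LPS. Supernatants heat-treated at 65 °C for 10 min. SEAP (NF-κB reporter) detected with HEK-Blue detection medium.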

[7] = system: HEK-Blue™ hTLR4 cells; test: MTT cell viability, HEK-Blue hTLR4 cells; assay type: cell-based, human; conditions: n ≥ 3
Summary of the method: as §1

[8] = system: multiple TLR signalling pathways; conditions: ref [44]; cited from earlier work

Molecule | cell viability [3] | Iκ-Bα degradation [4] | phosphorylation of p65 subunit of NF-κB (p-p65) [4] | expression of MAPKs [4] | LPS-induced TNF-α secretion [5] | other results
CN(Cc1cnc2nc(N)nc(N)c2n1)c1ccc(C(=O)N[C@@H](CCC(=O)O)C(=O)O)cc1 [MTX, methotrexate, reference compound] | – | – | – | – | – | loss of body weight [1]: not observed; arthritis index ([1]; maximal score 16): significantly decreased; relative paw volume (large paw volume) ([1]; plethysmometer): TIP3 (10 nmol/g)- and MTX-injected mice did not; overexpression of CD4 in skin [2]: just as in the MTX-treated group; overexpression of CD68 in skin [2]: just as in the MTX-treated group; overexpression of IL-17 in skin [2]: just as in the MTX-treated group
DYDVCVCH [TIP3 w/o CPP] | did not affect the cell viability at ≤50 µM | neither peptide inhibited Iκ-Bα degradation | neither peptide inhibited Iκ-Bα degradation, phosphorylation of the p65 subunit of NF-κB (p-p65) | neither peptide inhibited Iκ-Bα degradation, phosphorylation of the p65 subunit of NF-κB (p-p65), or the expression of mitogen-activated protein kinase (MAPKs) | did not have any modulatory effect on TNF-α secretion | –
KKWKMRRNQFWIKIQR [CPP, reference compound] | did not affect the cell viability at ≤50 µM | neither peptide inhibited Iκ-Bα degradation | neither peptide inhibited Iκ-Bα degradation, phosphorylation of the p65 subunit of NF-κB (p-p65) | neither peptide inhibited Iκ-Bα degradation, phosphorylation of the p65 subunit of NF-κB (p-p65), or the expression of mitogen-activated protein kinase (MAPKs) | did not have any modulatory effect on TNF-α secretion | –
TIPLLS [TIP2] | – | – | – | – | – | inhibition of LPS-induced SEAP activity (NF-κB) [6]: TIP3, but not TIP2, hampered the LPS-induced SEAP activity; cell viability / cytotoxicity ([7]; 12·5 to 50 μM): did not show any significant cytotoxicity; cell viability / cytotoxicity ([7]; high concentration, 100 μM): slight cytotoxicity; TLR signalling inhibition [8]: TIP1, but not TIP2, abrogates multiple TLR signalling pathways
